Values joined by “and” are separate entries in the source; they are usually repeats but may differ in a detail not shown here. Equal values may be shown once.
How the values were obtained:
[1] = biological target: T1, Progesterone receptor (Homo sapiens) (UniProt P06401); test: Relative binding affinity against progesterone receptor at 0 degree Celsius determined in a competitive radiometric binding assay (R5020=100%).
T1 sequence (whole entry): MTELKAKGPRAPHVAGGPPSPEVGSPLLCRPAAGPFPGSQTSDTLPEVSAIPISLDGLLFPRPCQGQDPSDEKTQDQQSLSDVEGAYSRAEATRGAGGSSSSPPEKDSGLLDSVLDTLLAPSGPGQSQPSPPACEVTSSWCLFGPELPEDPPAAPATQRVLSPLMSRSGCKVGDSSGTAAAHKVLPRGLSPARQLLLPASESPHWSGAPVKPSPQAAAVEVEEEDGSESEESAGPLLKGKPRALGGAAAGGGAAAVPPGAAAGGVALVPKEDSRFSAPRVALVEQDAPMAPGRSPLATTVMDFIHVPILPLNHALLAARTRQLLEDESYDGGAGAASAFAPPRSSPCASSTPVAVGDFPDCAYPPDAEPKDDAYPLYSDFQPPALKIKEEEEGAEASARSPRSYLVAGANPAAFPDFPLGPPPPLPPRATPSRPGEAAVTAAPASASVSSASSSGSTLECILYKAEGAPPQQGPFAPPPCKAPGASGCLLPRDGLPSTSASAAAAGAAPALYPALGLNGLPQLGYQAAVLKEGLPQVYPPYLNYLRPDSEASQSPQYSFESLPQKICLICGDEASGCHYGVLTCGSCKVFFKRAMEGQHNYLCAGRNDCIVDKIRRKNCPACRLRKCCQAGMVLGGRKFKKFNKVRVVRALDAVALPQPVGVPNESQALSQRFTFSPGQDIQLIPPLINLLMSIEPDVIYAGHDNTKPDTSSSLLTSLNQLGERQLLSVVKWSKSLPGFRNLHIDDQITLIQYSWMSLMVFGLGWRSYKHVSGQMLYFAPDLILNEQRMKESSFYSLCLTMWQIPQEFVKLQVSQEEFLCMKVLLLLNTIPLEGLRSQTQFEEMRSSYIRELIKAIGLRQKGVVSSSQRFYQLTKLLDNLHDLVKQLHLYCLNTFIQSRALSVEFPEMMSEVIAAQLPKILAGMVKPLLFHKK
Method in brief: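 Competitive radiometric binding at 0 °C against tritium-labeled R5020 as the standard (RBA = 100). Values are the average of two experiments.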

[2] = biological target: T1, Progesterone receptor (Homo sapiens); test: Binding selectivity index as the ratio of RBA value to that of NSB value.
Method in brief: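 BSI calculated as the ratio of RBA to NSB.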

[3] = biological target: T1, Progesterone receptor (Homo sapiens); test: Nonspecific binding affinity against progesterone receptor was estimated relative to compound R5020
[4] = Partition coefficient (logP); assay type: physicochemical; settings: octanol/water
Method in brief: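 log P(o/w) (octanol/water) estimated by a reversed-phase HPLC method.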

Rattus norvegicus [5] = species: Rattus norvegicus; test: Tissue biodistribution into estrogen-primed immature female rat muscle at 1 hr time interval; assay type: ADME, organism-based; settings: in vivo
Method in brief: (§1)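 Immature female Sprague-Dawley rats (25 days old, ≈50 g, five per time point) primed with estradiol, 5 μg sc daily for 2 days in 50% ethanol/sunflower seed oil, used 24 h after the last injection. The 18F-labeled ligand was given iv by tail vein in 10% ethanol/saline. Decapitated at 1 or 3 h; blood and organs weighed and gamma-counted. Reported as %ID/g ± SD, n = 5.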

Rattus norvegicus [6] = species: Rattus norvegicus; test: Tissue biodistribution into estrogen-primed immature female rat liver at 1 hr time interval; assay type: ADME, organism-based; settings: in vivo; method in brief: as §1
Rattus norvegicus [7] = species: Rattus norvegicus; test: Tissue biodistribution into estrogen-primed immature female rat uterus at 1 hr time interval; assay type: ADME, organism-based; settings: in vivo; method in brief: as §1
Rattus norvegicus [8] = species: Rattus norvegicus; test: Tissue biodistribution into estrogen-primed immature female rat blood at 1 hr time interval; assay type: ADME, organism-based; settings: in vivo; method in brief: as §1
Rattus norvegicus [9] = species: Rattus norvegicus; test: Tissue biodistribution into estrogen-primed immature female rat bone at 1 hr time interval; assay type: ADME, organism-based, Bone element; settings: in vivo; method in brief: as §1
Rattus norvegicus [10] = species: Rattus norvegicus; test: Tissue biodistribution into estrogen-primed immature female rat brain at 1 hr time interval; assay type: ADME, organism-based; settings: in vivo; method in brief: as §1
Rattus norvegicus [11] = species: Rattus norvegicus; test: Tissue biodistribution into estrogen-primed immature female rat uterus/blood at 1 hr time interval; assay type: ADME, organism-based; settings: in vivo; method in brief: as §1
Rattus norvegicus [12] = species: Rattus norvegicus; test: Tissue biodistribution into estrogen-primed immature female rat uterus/muscle at 1 hr time interval; assay type: ADME, organism-based; settings: in vivo
Rattus norvegicus [13] = species: Rattus norvegicus; test: Tissue biodistribution into estrogen-primed immature female rat fat at 1 hr time interval; assay type: ADME, organism-based, Adipose tissue; settings: in vivo; method in brief: as §1
Rattus norvegicus [14] = species: Rattus norvegicus; test: Tissue biodistribution into estrogen-primed immature female rat lung at 1 hr time interval; assay type: ADME, organism-based; settings: in vivo; method in brief: as §1
Rattus norvegicus [15] = species: Rattus norvegicus; test: Tissue biodistribution into estrogen-primed immature female rat ovaries at 1 hr time interval; assay type: ADME, organism-based, Female gonad; settings: in vivo; method in brief: as §1
Rattus norvegicus [16] = species: Rattus norvegicus; test: Tissue biodistribution into estrogen-primed immature female rat kidney at 1 hr time interval; assay type: ADME, organism-based; settings: in vivo; method in brief: as §1

Row | RBA [1] | BSI [2] | NSB [3] | logP [4] | logP ([4]; read-out: logP) | Injected dose/g (Rattus norvegicus [5]) [%] | Injected dose/g (Rattus norvegicus [6]) [%] | Injected dose/g (Rattus norvegicus [7]) [%] | Injected dose/g (Rattus norvegicus [8]) [%] | Injected dose/g (Rattus norvegicus [9]) [%] | Injected dose/g (Rattus norvegicus [10]) [%] | Uterus to blood concentration ratio (Rattus norvegicus [11]) [%] | Uterus to muscle uptake ratio (Rattus norvegicus [12]) [%] | Injected dose/g (Rattus norvegicus [13]) [%] | Injected dose/g (Rattus norvegicus [14]) [%] | Injected dose/g (Rattus norvegicus [15]) [%] | Injected dose/g (Rattus norvegicus [16]) [%] | SMILES
1 | 100 | 100 | 1 | – | – | – | – | – | – | – | – | – | – | – | – | – | – | CCC(=O)[C@@]1(C)CC[C@H]2[C@@H]3CCC4=CC(=O)CCC4=C3CC[C@@]21C
2 | – | – | 1.2 and 0.86 | 3.9 | 4.23 | – | – | – | – | – | – | – | – | – | – | – | – | CC1(c2ccco2)O[C@@H]2CC3C4CCC5=CC(=O)CC[C@@H]5C4CC[C@]3(C)[C@]2(C(=O)CO)O1 (stereo partly specified)
3 | 240 | 98 | 2.45 | – | – | 0.44 | 4.25 | 3.65 | 0.26 | 0.62 | 0.34 | 14 | 8.2 | 3.53 | 0.6 | 2.8 | 1.42 | C[C@@]1(c2ccc(F)cc2)O[C@@H]2CC3C4CCC5=CC(=O)CC[C@@H]5C4CC[C@]3(C)[C@]2(C(=O)CO)O1 (stereo partly specified)
